Data from PMC11223199 (ACS Omega, 2024).

Key:
DeHa4 = experiment: fluoride ion probe, Lineweaver-Burk; assay type: biochemical, Delftia acidovorans; details: pH 7, PBS, 37 °C, 28 h
Summary of the method: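 Cobalt-affinity-purified enzyme from E. coli BL21 DE3 (pET15b), 250 μg in 0.5 mL with MFA (0.4–3 mM) or DFA (10–120 mM), 28 h, 250 rpm. Samples diluted in low-level TISAB and water, then read by fluoride electrode against NaF calibration (0–20 μM, second-order polynomial fit). Product equals fluoride for MFA and half of fluoride for DFA. Velocity is product per hour. 4–6 independent runs.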

DeHa2 = biological target: T1, DeHa2 (Delftia acidovorans, UniProt Q7DI63); experiment: fluoride ion probe, Lineweaver-Burk; assay type: biochemical; details: pH 7, PBS, 37 °C, 28 h
T1 sequence (Q7DI63 1-224): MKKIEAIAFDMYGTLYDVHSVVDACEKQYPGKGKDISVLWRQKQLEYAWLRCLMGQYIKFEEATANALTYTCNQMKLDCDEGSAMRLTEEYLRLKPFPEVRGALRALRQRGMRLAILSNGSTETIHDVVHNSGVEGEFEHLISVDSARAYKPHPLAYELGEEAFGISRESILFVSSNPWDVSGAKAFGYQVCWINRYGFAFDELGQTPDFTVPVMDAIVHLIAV

SMILES	Km (DeHa4) [mM]	Km (DeHa2) [mM]
O=C(O)C(F)F [DFA, difluoroacetate]	39 ± 2.36	
O=C(O)CF [MFA, monofluoroacetate]	2.19 ± 0.37	5.47 ± 1.54
